The target in assay [1] is T1, C5a anaphylatoxin chemotactic receptor 1 (Homo sapiens, UniProt P21730).
T1 sequence (P21730 whole entry): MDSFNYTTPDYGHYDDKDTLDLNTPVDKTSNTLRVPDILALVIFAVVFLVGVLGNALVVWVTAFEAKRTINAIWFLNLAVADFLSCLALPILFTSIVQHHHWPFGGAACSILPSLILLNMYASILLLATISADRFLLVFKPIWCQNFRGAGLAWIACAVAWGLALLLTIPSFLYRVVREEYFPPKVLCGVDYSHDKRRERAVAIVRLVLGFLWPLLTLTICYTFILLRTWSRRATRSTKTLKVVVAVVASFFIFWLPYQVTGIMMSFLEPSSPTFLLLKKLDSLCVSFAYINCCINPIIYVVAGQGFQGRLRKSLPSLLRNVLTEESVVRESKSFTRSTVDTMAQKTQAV
Description: Antagonist activity at human C5a receptor expressed in CHO cells co-expressed with Galpha16 assessed as inhibition of anaphylatoxin C5a-induced intracellular calcium accumulation after 10 mins by FLIPR assay. Format: functional, cell-based. In general terms: Calcium assays in cells follow changes in intracellular calcium, usually with a dye or a luminescent sensor.

Assay [2] has as its target T1, C5a anaphylatoxin chemotactic receptor 1. Nature of the assay: Displacement of [125I]human anaphylatoxin C5a from human C5a receptor expressed in CHO cells co-expressed with Galpha16 after 1 hr. Type of assay: cell-based. The method in brief: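 Intact CHO-Gα16-C5aR cells plated at 50,000/well in growth medium with 10% FBS the day before. Medium replaced by HBSS + 20 mM HEPES + 0.1% BSA. Compound added for 10 min at rt, then 0.6 nM 125I-hC5a for 1 h at rt. Cells washed eight times with PBS + 1 mM CaCl2 + 0.1% BSA on a harvester.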

Assay [3] shares this target. Description: Agonist activity at human C5a receptor expressed in CHO cells co-expressed with Galpha16 assessed as effect on anaphylatoxin C5a-induced intracellular calcium accumulation after 10 mins by FLIPR assay. Format: functional, cell-based.
For assay [4] the target is unchanged. Description: Antagonist activity at C5a receptor in human PMNC assessed as inhibition of anaphylatoxin C5a-induced intracellular calcium accumulation after 10 mins by FLIPR assay. Type of assay: functional, cell-based. The method in brief: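 Human neutrophils purified from whole blood on a Ficoll gradient, resuspended in Ca3 dye and plated at 50,000 cells/well in HBSS + 20 mM HEPES + 0.1% BSA. After 1 h at 37 °C, 5% CO2, compound added for 10 min, then 10 nM hC5a. Calcium response recorded on FLIPR.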

Assay [5] is described as follows: Inhibition of anaphylatoxin C5a-induced chemotaxis in human PMNC. Type of assay: functional.
The subject of the next assay is Blood. Nature of the assay: Inhibition of anaphylatoxin C5a-induced PMNC shape changes in human whole blood treated 10 mins before anaphylatoxin C5a-induced challenge measured after 40 mins by FACS analysis. Type of assay: functional, tissue-based. In a few lines:
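Whole-blood assay. After stimulation, cells fixed with ice-cold 1% paraformaldehyde, then red cells lysed in ice-cold hypotonic buffer for 40 min on ice. Neutrophils gated by forward and side scatter on a flow cytometer. Shape change read as the rise in autofluorescence on the FL2-H channel.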
A general note: In flow cytometry, cells or beads pass a laser one at a time.

In assay [6] the target is T2, C-X-C chemokine receptor type 3 (Homo sapiens, UniProt P49682).
T2 sequence (P49682 whole entry): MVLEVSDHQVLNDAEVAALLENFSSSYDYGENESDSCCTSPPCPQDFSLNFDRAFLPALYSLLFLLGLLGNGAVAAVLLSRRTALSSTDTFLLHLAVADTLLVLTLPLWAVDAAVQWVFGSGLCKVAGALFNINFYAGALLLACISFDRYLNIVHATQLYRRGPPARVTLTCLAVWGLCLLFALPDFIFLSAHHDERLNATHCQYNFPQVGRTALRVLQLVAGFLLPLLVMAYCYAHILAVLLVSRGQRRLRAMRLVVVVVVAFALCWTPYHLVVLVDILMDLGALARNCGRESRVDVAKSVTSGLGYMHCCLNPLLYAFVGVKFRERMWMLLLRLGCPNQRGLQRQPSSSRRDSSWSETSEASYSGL
Nature of the assay: Inhibition of CXCR3 in human T cells. Type of assay: cell-based, T-cell.

Assay [7] has as its target C-X-C chemokine receptor type 4 (Homo sapiens, UniProt P61073). Description: Inhibition of CXCR4 in human T cells. Format: cell-based, T-cell.
A further assay has as its target P2Y purinoceptor 2 (Homo sapiens, UniProt P41231). Description: Inhibition of human P2Y2 receptor expressed in CHO cells. Type of assay: cell-based.

Data on twelve molecules can be found in ChEMBL document CHEMBL1153208, “Identification of a new class of small molecule C5a receptor antagonists” (Bioorg Med Chem Lett, 2010).

A value given as a limit tells only on which side of the number the result lay.

Sequence of P2Y purinoceptor 2 (P41231 whole entry): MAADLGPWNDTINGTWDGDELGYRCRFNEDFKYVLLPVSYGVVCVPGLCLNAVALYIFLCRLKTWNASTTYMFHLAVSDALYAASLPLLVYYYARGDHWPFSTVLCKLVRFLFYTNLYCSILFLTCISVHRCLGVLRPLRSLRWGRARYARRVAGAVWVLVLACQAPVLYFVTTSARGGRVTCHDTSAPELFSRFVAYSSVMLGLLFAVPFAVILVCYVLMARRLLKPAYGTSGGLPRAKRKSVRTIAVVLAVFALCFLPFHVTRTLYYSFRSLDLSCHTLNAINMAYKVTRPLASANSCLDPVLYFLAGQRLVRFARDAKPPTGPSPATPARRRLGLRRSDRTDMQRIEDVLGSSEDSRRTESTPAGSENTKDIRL
Sequence of C-X-C chemokine receptor type 4 (P61073 whole entry): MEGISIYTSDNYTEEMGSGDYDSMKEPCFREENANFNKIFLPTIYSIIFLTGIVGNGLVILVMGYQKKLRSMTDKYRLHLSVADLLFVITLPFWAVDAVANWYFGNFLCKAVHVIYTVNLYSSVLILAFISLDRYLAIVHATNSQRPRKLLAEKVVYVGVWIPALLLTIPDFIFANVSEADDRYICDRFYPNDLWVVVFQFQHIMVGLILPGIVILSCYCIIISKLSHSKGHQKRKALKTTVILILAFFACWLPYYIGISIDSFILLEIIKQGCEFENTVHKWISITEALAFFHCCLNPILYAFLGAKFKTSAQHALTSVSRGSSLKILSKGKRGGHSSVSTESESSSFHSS

Regarding `Cc1ccc(S(=O)(=O)N(C)c2ccc(Br)cc2C(=O)c2ccccc2)cc1`, the concentration for half-maximal inhibition (IC50) (as a rule, the concentration at which inhibition is half-maximal) was greater than 60 µM in assay [1] and 14.6 µM in assay [2]. Further, the EC50 (as a rule, the concentration at which the effect is half-maximal) in assay [3] was greater than 60 µM.
Consider `Cc1ccc(S(=O)(=O)N(C)c2ccc(Cl)cc2C(=O)c2ccccc2)cc1`, for which the concentration for half-maximal inhibition (IC50) in [1] is greater than 60 µM; in assay [2] it was 8.7 µM. Moreover, the EC50 in assay [3] was greater than 60 µM.
With `Cc1ccc(S(=O)(=O)N(C)c2ccccc2C(=O)c2ccsc2)cc1`, the IC50 in [1] was 0.6 µM; in assay [2], 1.7 µM; in [4] it was 0.4 µM; in assay [5], greater than 60 µM; in the assay on Blood, greater than 60 µM; in assay [6], greater than 60 µM. The half-inhibitory concentration (IC50) (in assay [7]; on P2Y purinoceptor 2) was greater than 60 µM throughout. In addition, the EC50 in assay [3] is greater than 60 µM.
`CN(c1ccccc1N(C)S(=O)(=O)c1ccccc1)S(=O)(=O)c1ccccc1`: the IC50 in [1] and in assay [2] was greater than 60 µM in each case. For the same molecule, the EC50 in assay [3] was greater than 60 µM.
For `C=CCN(c1ccccc1N(CC=C)S(=O)(=O)c1ccc(C)cc1)S(=O)(=O)c1ccc(C)cc1`, the half-maximal inhibitory concentration (IC50) in assay [1] was 0.3 µM; in assay [2] it was 0.3 µM; in assay [4], 0.059 µM; in [5], 2.5 µM; in [6], greater than 60 µM; in assay [7], greater than 60 µM. For the same molecule, at P2Y purinoceptor 2, the IC50 was greater than 60 µM. Besides, in assay [3], the EC50 is greater than 60 µM.
Regarding `Cc1ccc(S(=O)(=O)N(CCCN(c2ccccc2)S(=O)(=O)c2ccc(C)cc2)c2ccccc2)cc1`, the IC50 in [1] and in [4] was greater than 60 µM in each case.
As to `Cc1ccc(S(=O)(=O)N2CCN(S(=O)(=O)c3ccc(C)cc3)c3ccccc32)cc1`, the IC50 in [1] and in assay [2] was greater than 60 µM throughout. Also, the EC50 in assay [3] was greater than 60 µM.
For the molecule `Cc1ccc(S(=O)(=O)N2CCN(S(=O)(=O)c3ccc(C)cc3)CC2)cc1`, the half-maximal inhibitory concentration (IC50) in [1] and in assay [4] was greater than 60 µM each time.
Take `Cc1ccc(S(=O)(=O)N(C)c2ccccc2N(C)S(=O)(=O)c2ccc(C)cc2)cc1`: the IC50 in assay [1] is 0.2 µM; in [2] it was 0.2 µM; in assay [4] it was 0.0067 µM; in [5] it was 5.7 µM; in the assay with Blood, 27 µM; in assay [6], greater than 60 µM. The half-maximal inhibitory concentration (IC50) (in [7]; against P2Y purinoceptor 2) was greater than 60 µM each time. In [3], the EC50 is greater than 60 µM.
As to `CC(=O)c1ccccc1N(C)S(=O)(=O)c1ccc(C)cc1`, the half-inhibitory concentration (IC50) in assay [1] and in assay [2] was greater than 60 µM throughout. For the same molecule, the half-maximal effective concentration (EC50) in assay [3] was greater than 60 µM.
In the case of `Cc1ccc(S(=O)(=O)N2Cc3ccccc3CN(S(=O)(=O)c3ccc(C)cc3)c3ccccc32)cc1`, the IC50 in assay [1] and in [2] was greater than 60 µM each time. Moreover, the 50% effective concentration (EC50) in [3] was greater than 60 µM.
For `Cc1ccc(S(=O)(=O)N(C)c2ccccc2C(=O)N2CCc3ccccc32)cc1`, the IC50 was found to be 38.3 µM in assay [1] and 44.5 µM in assay [2]. In addition, in assay [3], the EC50 was greater than 60 µM.
